Results as given in ChEMBL document CHEMBL5576157, “"Seasoning" antimalarial drugs' action: chloroquine bile salts as novel triple-stage antiplasmodial hits” (RSC Med Chem, 2024).
The source made the active and inactive calls. The rule behind the calls is not given here.

Legend:
Plasmodium falciparum [1] = assay: Antimalarial activity against blood stage chloroquine-sensitive Plasmodium falciparum 3D7 expressing GFP infected in erythrocytes assessed as reduction in parasitemia incubated for 72 hrs by flow cytometry analysis; type: functional, organism-based; settings: 3D7, Erythrocyte
In short: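 Growth was read by flow cytometry on the GFP channel (488 nm excitation), counting 20,000–40,000 RBC per well. IC50 values were fitted from the curves and reported as the mean of at least three experiments, each in duplicate.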

Erythrocyte = assay: Hemolytic activity in RBC (unknown origin) assessed as hemolysis at 10 uM incubated for 1 hr by microplate reader assay; type: toxicity, cell-based; settings: human
In short: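 Human blood had plasma removed by spinning. RBC were washed three times in 0.01 M PBS pH 7.4 and set to 6% hematocrit. They were mixed with an equal volume of compound at 20 µM in PBS with 1.3% DMSO and kept 1 h at 37 °C, then spun. Supernatant A450 was read. Hemolysis % was scaled between PBS/0.65% DMSO (negative) and 1% Triton X-100 (positive).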

Plasmodium falciparum [2] = assay: Antimalarial activity against stage III gametocytes of Plasmodium falciparum 3D7 expressing GFP infected erythrocytes assessed inhibition of gametocyte level at 10 uM after 72 hrs followed by compound washout and measured after 24 hrs by Giemsa-staining based microscopic analysis relative to control; type: functional; settings: 3D7, Erythrocyte
In short: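 P. falciparum 3D7HT-GFP was sorbitol-synchronized, and schizonts were Percoll-purified and cultured at 3% hematocrit until stage III gametocytes appeared. Microcultures of 1 mL (1-2% gametocytemia, 2.5% hematocrit) got 10 µM compound or DMSO (<0.3%) for 72 h, then compound-free medium for 24 h. Stage IV/V gametocytes were counted per 3000 RBC on Giemsa smears, in duplicate by two microscopists. Inhibition = 100 − (treated/drug-free control ×100).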

Plasmodium falciparum [3] = assay: Antimalarial activity against blood stage chloroquine-sensitive Plasmodium falciparum 3D7 expressing GFP infected in erythrocytes assessed as inhibition of parasite growth at 10 uM incubated for 72 hrs by flow cytometry analysis relative to control; type: functional; settings: 3D7, Erythrocyte
In short: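 Unsynchronized P. falciparum 3D7-GFP culture (0,6% hematocrit, 0,5% parasitaemia) was exposed to 10 µM compound for 72 h at 37 °C and 5% CO2. Growth was read by flow cytometry of GFP (Fl-1, 488 nm excitation), counting 20,000–40,000 erythrocytes per well.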

Huh-7 = assay: Cytotoxicity against human Huh-7 cells assessed as reduction in cell viability at 10 uM by AlamarBlue assay; type: toxicity, cell-based; settings: huh-7, 10 µM
In short: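 Huh-7 hepatoma cells were cultured in RPMI with 10% FCS, non-essential amino acids, glutamine, penicillin/streptomycin and 10 mM HEPES pH 7, at 37 °C and 5% CO2, within the liver-stage infection setup. Viability was read by AlamarBlue following the manufacturer's protocol.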

[4] = Stability of compound assessed as degradation temperature at 25 to 500 degreeC under N2 gas by thermogravimetric analysis; type: physicochemical
In short: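 Thermogravimetric analysis heated samples from 25 to 500 °C at 5 °C/min under N2 flowing at 50 mL·min⁻¹.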

Plasmodium falciparum [5] = assay: Antimalarial activity against blood stage chloroquine-resistant Plasmodium falciparum Dd2 infected in erythrocytes assessed as reduction in parasitemia incubated for 72 hrs by flow cytometry analysis; type: functional, organism-based; settings: Dd2, Erythrocyte
Plasmodium berghei = assay: Antimalarial activity against Plasmodium berghei sporozoites expressing firefly luciferase infected in human Huh-7 cells assessed reduction in parasite growth at 10 uM preincubated for 1 hr followed by infection and measured after 48 hrs by luminescence analysis; type: functional, organism-based; settings: time 49.0 hrs
In short: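 Huh-7 hepatoma cells were grown in RPMI with 10% FCS, non-essential amino acids, glutamine, penicillin/streptomycin and 10 mM HEPES pH 7, at 37 °C and 5% CO2. Cells were seeded at 1.2×10⁴/well the day before. Compound medium was added ~1 h before infection with firefly luciferase P. berghei sporozoites freshly dissected from mosquito salivary glands, then spun at 1700 g for 5 min. Parasite load was read at 48 h by lysate luminescence after luciferin addition.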

Structure (SMILES) | IC50 (Plasmodium falciparum [1]) [nM] | Activity (Erythrocyte) | inhibition at 10 µM (Plasmodium falciparum [2]) [%] | inhibition at 10 µM (Plasmodium falciparum [3]) [%] | Activity (Huh-7) | T [4] [°C] | IC50 (Plasmodium falciparum [5]) [nM] | Activity (Plasmodium berghei)
COc1cc(NC(C)CCCN)c2ncccc2c1.C[C@H](CCC(=O)NCC(=O)O)[C@H]1CC[C@H]2[C@@H]3[C@H](O)C[C@@H]4C[C@H](O)CC[C@]4(C)[C@H]3C[C@H](O)[C@]12C | 384 | Non-Toxic | 81 | 82 | Non-Toxic | 255 | – | –
COc1cc(NC(C)CCCN)c2ncccc2c1.O=P(O)(O)O.O=P(O)(O)O (centres undefined) [PRIMAQUINE PHOSPHATE] | 415 | Non-Toxic | 93 | 83 | – | – | 464 | –
CCN(CC)CCCC(C)Nc1ccnc2cc(Cl)ccc12.C[C@H](CCC(=O)O)[C@H]1CC[C@H]2[C@@H]3[C@H](O)C[C@@H]4C[C@H](O)CC[C@]4(C)[C@H]3CC[C@]12C | – | Non-Toxic | 87 | 97 | Non-Toxic | 255 | – | –
COc1cc(NC(C)CCCN)c2ncccc2c1.C[C@H](CCC(=O)O)[C@H]1CC[C@H]2[C@@H]3[C@H](O)C[C@@H]4C[C@H](O)CC[C@]4(C)[C@H]3CC[C@]12C | 380 | Non-Toxic | 80 | 82 | Non-Toxic | 366 | – | –
CCN(CC)CCCC(C)Nc1ccnc2cc(Cl)ccc12.C[C@H](CCC(=O)O)[C@H]1CC[C@H]2[C@@H]3CC[C@@H]4C[C@H](O)CC[C@]4(C)[C@H]3CC[C@]12C [listing 1 of 2 here] | – | Non-Toxic | 90 | 97 | Non-Toxic | 367 | – | –
C[C@H](CCC(=O)NCCCCNc1ccnc2cc(Cl)ccc12)[C@H]1CC[C@H]2[C@@H]3[C@H](O)C[C@@H]4C[C@H](O)CC[C@]4(C)[C@H]3C[C@H](O)[C@]12C | 108 | Non-Toxic | 91 | – | Non-Toxic | 250 | 562 | Active
CCN(CC)CCCC(C)Nc1ccnc2cc(Cl)ccc12.C[C@H](CCC(=O)O)[C@H]1CC[C@H]2[C@@H]3CC[C@@H]4C[C@H](O)CC[C@]4(C)[C@H]3C[C@H](O)[C@]12C | – | Non-Toxic | 86 | 97 | Non-Toxic | 242 | – | –
CCN(CC)CCCC(C)Nc1ccnc2cc(Cl)ccc12.C[C@H](CCC(=O)NCC(=O)O)[C@H]1CC[C@H]2[C@@H]3[C@H](O)C[C@@H]4C[C@H](O)CC[C@]4(C)[C@H]3C[C@H](O)[C@]12C | – | Non-Toxic | 86 | 97 | Non-Toxic | 361 | – | –
COc1cc(NC(C)CCCN)c2ncccc2c1.C[C@H](CCC(=O)O)[C@H]1CC[C@H]2[C@@H]3[C@H](O)C[C@@H]4C[C@H](O)CC[C@]4(C)[C@H]3C[C@H](O)[C@]12C | 589 | Non-Toxic | 91 | 82 | Non-Toxic | 359 | – | –
CCN(CC)CCCC(C)Nc1ccnc2cc(Cl)ccc12.C[C@H](CCC(=O)O)[C@H]1CC[C@H]2[C@@H]3CC[C@@H]4C[C@H](O)CC[C@]4(C)[C@H]3CC[C@]12C [listing 2 of 2 here] | – | – | – | – | – | – | – | Active
C[C@H](CCC(=O)O)[C@H]1CC[C@H]2[C@@H]3CC[C@@H]4C[C@H](O)CC[C@]4(C)[C@H]3CC[C@]12C [LITHOCHOLIC ACID] | – | Non-Toxic | 65 | – | – | 355 | – | –
CCN(CC)CCCC(C)Nc1ccnc2cc(Cl)ccc12.O=P(O)(O)O.O=P(O)(O)O (centres undefined) [CHLOROQUINE PHOSPHATE] | – | Non-Toxic | 72 | 98 | – | – | – | –
C[C@H](CCC(=O)NCC(=O)O)[C@H]1CC[C@H]2[C@@H]3[C@H](O)C[C@@H]4C[C@H](O)CC[C@]4(C)[C@H]3C[C@H](O)[C@]12C [GLYCOCHOLIC ACID] | – | Non-Toxic | 41 | – | – | 328 | – | –
C[C@H](CCC(=O)O)[C@H]1CC[C@H]2[C@@H]3CC[C@@H]4C[C@H](O)CC[C@]4(C)[C@H]3C[C@H](O)[C@]12C [DEOXYCHOLIC ACID] | – | Non-Toxic | 42 | – | – | 357 | – | –
COc1cc(NC(C)CCCN)c2ncccc2c1.C[C@H](CCC(=O)O)[C@H]1CC[C@H]2[C@@H]3CC[C@@H]4C[C@H](O)CC[C@]4(C)[C@H]3C[C@H](O)[C@]12C | 600 | Non-Toxic | 86 | 82 | Non-Toxic | 348 | – | –
COc1cc(NC(C)CCCN)c2ncccc2c1.C[C@H](CCC(=O)O)[C@H]1CC[C@H]2[C@@H]3CC[C@@H]4C[C@H](O)CC[C@]4(C)[C@H]3CC[C@]12C [listing 1 of 2 here] | – | – | – | – | – | – | – | Active
C[C@H](CCC(=O)O)[C@H]1CC[C@H]2[C@@H]3[C@H](O)C[C@@H]4C[C@H](O)CC[C@]4(C)[C@H]3C[C@H](O)[C@]12C [CHOLIC ACID] | – | Non-Toxic | 39 | – | – | 360 | – | –
CCN(CC)CCCC(C)Nc1ccnc2cc(Cl)ccc12.C[C@H](CCC(=O)O)[C@H]1CC[C@H]2[C@@H]3[C@H](O)C[C@@H]4C[C@H](O)CC[C@]4(C)[C@H]3C[C@H](O)[C@]12C | – | Non-Toxic | 88 | 97 | Non-Toxic | 253 | – | –
COc1cc(NC(C)CCCN)c2ncccc2c1.C[C@H](CCC(=O)O)[C@H]1CC[C@H]2[C@@H]3CC[C@@H]4C[C@H](O)CC[C@]4(C)[C@H]3CC[C@]12C [listing 2 of 2 here] | 424 | Non-Toxic | 83 | 82 | Non-Toxic | 253 | – | –
